What was measured:
Assay type in all cases: functional
[1] = system: A498; assay: Growth inhibition of human A498 cells incubated for 48 hrs by sulforhodamine B assay; details: for CC50: read-out: LC50 (the source's name)
In short: (§1)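 NCI Developmental Therapeutics Program NCI60 panel. Compounds that were active in the 10 µM one-dose screen went on to dose–response testing. Growth at each concentration is expressed relative to untreated control (100%). GI50 (concentration giving 50% of maximal inhibition of proliferation) and TGI (concentration giving total growth inhibition) were derived from the curves.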

[2] = system: UACC-257; assay: Growth inhibition of human UACC-257 cells assessed as cell growth at 1 uM incubated for 48 hrs by sulforhodamine B assay relative to control; details: read-out: Activity
[3] = system: HT-29; assay: Growth inhibition of human HT-29 cells assessed as cell growth at 0.01 uM incubated for 48 hrs by sulforhodamine B assay relative to control; details: read-out: Activity
[4] = system: SR; assay: Growth inhibition of human SR cells assessed as cell growth at 0.01 uM incubated for 48 hrs by sulforhodamine B assay relative to control; details: read-out: Activity
[5] = system: SK-MEL-5; assay: Growth inhibition of human SK-MEL-5 cells assessed as cell growth at 0.01 uM incubated for 48 hrs by sulforhodamine B assay relative to control; details: read-out: Activity
[6] = system: SR; assay: Growth inhibition of human SR cells assessed as cell growth at 0.1 uM incubated for 48 hrs by sulforhodamine B assay relative to control; details: read-out: Activity
[7] = system: SF-295; assay: Growth inhibition of human SF-295 cells assessed as cell growth at 0.01 uM incubated for 48 hrs by sulforhodamine B assay relative to control; details: read-out: Activity
[8] = system: HCC 2998; assay: Growth inhibition of human HCC 2998 cells assessed as cell growth at 1 uM incubated for 48 hrs by sulforhodamine B assay relative to control; details: read-out: Activity; in short: as §1
[9] = system: MCF7; assay: Growth inhibition of human MCF7 cells assessed as cell growth at 0.1 uM incubated for 48 hrs by sulforhodamine B assay relative to control; details: read-out: Activity
[10] = system: A549; assay: Growth inhibition of human A549/ATCC cells assessed as cell growth at 1 uM incubated for 48 hrs by sulforhodamine B assay relative to control; details: read-out: Activity; in short: as §1
[11] = system: UACC-62; assay: Growth inhibition of human UACC-62 cells assessed as cell growth at 0.1 uM incubated for 48 hrs by sulforhodamine B assay relative to control; details: read-out: Activity
[12] = system: RXF 393; assay: Growth inhibition of human RXF 393 cells assessed as cell growth at 100 uM incubated for 48 hrs by sulforhodamine B assay relative to control; details: read-out: Activity
[13] = system: KM12; assay: Growth inhibition of human KM12 cells assessed as cell growth at 0.01 uM incubated for 48 hrs by sulforhodamine B assay relative to control; details: read-out: Activity
[14] = system: SN12C; assay: Growth inhibition of human SN12C cells assessed as cell growth at 0.01 uM incubated for 48 hrs by sulforhodamine B assay relative to control; details: read-out: Activity
[15] = system: SK-OV-3; assay: Growth inhibition of human SK-OV-3 cells assessed as cell growth at 100 uM incubated for 48 hrs by sulforhodamine B assay relative to control; details: read-out: Activity
[16] = system: UO-31; assay: Growth inhibition of human UO-31 cells assessed as cell growth at 1 uM incubated for 48 hrs by sulforhodamine B assay relative to control; details: read-out: Activity
[17] = system: NCI-H23; assay: Growth inhibition of human NCI-H23 cells incubated for 48 hrs by sulforhodamine B assay
In short: (§2)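 NCI60 panel at the NCI Developmental Therapeutics Program. Only compounds active in the 10 µM screen went to dose-response testing. GI50, the concentration giving 50% of maximal inhibition of proliferation, and TGI, the concentration giving total growth inhibition, were derived from the dose-response curves.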

[18] = system: MDA-MB-435; assay: Growth inhibition of human MDA-MB-435 cells incubated for 48 hrs by sulforhodamine B assay; details: for CC50: read-out: LC50 (the source's name); in short: as §2
[19] = system: UACC-62; assay: Growth inhibition of human UACC-62 cells assessed as cell growth at 100 uM incubated for 48 hrs by sulforhodamine B assay relative to control; details: read-out: Activity
[20] = system: SK-MEL-5; assay: Growth inhibition of human SK-MEL-5 cells assessed as cell growth at 1 uM incubated for 48 hrs by sulforhodamine B assay relative to control; details: read-out: Activity
[21] = system: CAKI-1; assay: Growth inhibition of human CAKI-1 cells incubated for 48 hrs by sulforhodamine B assay; details: for CC50: read-out: LC50 (the source's name); in short: as §1
[22] = system: BT-549; assay: Growth inhibition of human BT-549 cells incubated for 48 hrs by sulforhodamine B assay; details: for CC50: read-out: LC50 (the source's name); in short: as §1
[23] = system: CAKI-1; assay: Growth inhibition of human CAKI-1 cells assessed as cell growth at 0.01 uM incubated for 48 hrs by sulforhodamine B assay relative to control; details: read-out: Activity; in short: as §1
[24] = system: SK-MEL-5; assay: Growth inhibition of human SK-MEL-5 cells assessed as cell growth at 0.1 uM incubated for 48 hrs by sulforhodamine B assay relative to control; details: read-out: Activity
[25] = system: 786-0; assay: Growth inhibition of human 786-0 cells incubated for 48 hrs by sulforhodamine B assay; details: for CC50: read-out: LC50 (the source's name); in short: as §1
[26] = system: HOP-92; assay: Growth inhibition of human HOP-92 cells assessed as cell growth at 0.01 uM incubated for 48 hrs by sulforhodamine B assay relative to control; details: read-out: Activity
[27] = system: UACC-62; assay: Growth inhibition of human UACC-62 cells assessed as cell growth at 1 uM incubated for 48 hrs by sulforhodamine B assay relative to control; details: read-out: Activity
[28] = system: K562; assay: Growth inhibition of human K562 cells assessed as cell growth at 0.1 uM incubated for 48 hrs by sulforhodamine B assay relative to control; details: read-out: Activity
[29] = system: SF-539; assay: Growth inhibition of human SF-539 cells assessed as cell growth at 1 uM incubated for 48 hrs by sulforhodamine B assay relative to control; details: read-out: Activity
[30] = system: MDA-MB-435; assay: Growth inhibition of human MDA-MB-435 cells assessed as cell growth at 1 uM incubated for 48 hrs by sulforhodamine B assay relative to control; details: read-out: Activity
[31] = system: ACHN; assay: Growth inhibition of human ACHN cells assessed as cell growth at 0.01 uM incubated for 48 hrs by sulforhodamine B assay relative to control; details: read-out: Activity
[32] = system: Hs-578T; assay: Growth inhibition of human Hs-578T cells assessed as cell growth at 100 uM incubated for 48 hrs by sulforhodamine B assay relative to control; details: read-out: Activity
[33] = system: SF-539; assay: Growth inhibition of human SF-539 cells assessed as cell growth at 0.1 uM incubated for 48 hrs by sulforhodamine B assay relative to control; details: read-out: Activity
[34] = system: SK-MEL-2; assay: Growth inhibition of human SK-MEL-2 cells assessed as cell growth at 0.01 uM incubated for 48 hrs by sulforhodamine B assay relative to control; details: read-out: Activity
[35] = system: HCC 2998; assay: Growth inhibition of human HCC 2998 cells assessed as cell growth at 100 uM incubated for 48 hrs by sulforhodamine B assay relative to control; details: read-out: Activity; in short: as §1
[36] = system: NCI-H460; assay: Growth inhibition of human NCI-H460 cells assessed as cell growth at 1 uM incubated for 48 hrs by sulforhodamine B assay relative to control; details: read-out: Activity
[37] = system: COLO 205; assay: Growth inhibition of human COLO 205 cells assessed as cell growth at 1 uM incubated for 48 hrs by sulforhodamine B assay relative to control; details: read-out: Activity; in short: as §1

## Nc1c(C(=O)Nc2ccccc2)sc2nc3c(cc12)CN(Cc1ccccc1)CC3
[1]
  GI50: 1.78 µM
  CC50: > 100 µM
[2]
  growth at 1 µM: 84%
[3]
  growth at 0.01 µM: 104%
[4]
  growth at 0.01 µM: 98%
[5]
  growth at 0.01 µM: 104%
[6]
  growth at 0.1 µM: 91%
[7]
  growth at 0.01 µM: 96%
[8]
  growth at 1 µM: 105%
[9]
  growth at 0.1 µM: 86%
[10]
  growth at 1 µM: 88%
[11]
  growth at 0.1 µM: 92%
[12]
  growth at 100 µM: -5%
[13]
  growth at 0.01 µM: 100%
[14]
  growth at 0.01 µM: 94%
[15]
  growth at 100 µM: 5%
[16]
  growth at 1 µM: 83%
[17]
  GI50: 21.7 µM
  LC50 (50% lethal concentration): > 100 µM
  TGI: > 100 µM
[18]
  GI50: 3.43 µM
  TGI: 71.6 µM
  CC50: > 100 µM
[19]
  growth at 100 µM: 6%
[20]
  growth at 1 µM: 95%
[21]
  GI50: 19.7 µM
  TGI: > 100 µM
  CC50: > 100 µM
[22]
  GI50: 16.8 µM
  TGI: 92.3 µM
  CC50: > 100 µM
[23]
  growth at 0.01 µM: 93%
[24]
  growth at 0.1 µM: 100%
[25]
  GI50: 13 µM
  TGI: > 100 µM
  CC50: > 100 µM
[26]
  growth at 0.01 µM: 92%
[27]
  growth at 1 µM: 89%
[28]
  growth at 0.1 µM: 99%
[29]
  growth at 1 µM: 83%
[30]
  growth at 1 µM: 68%
[31]
  growth at 0.01 µM: 101%
[32]
  growth at 100 µM: -6%
[33]
  growth at 0.1 µM: 90%
[34]
  growth at 0.01 µM: 96%
[35]
  growth at 100 µM: 47%
[36]
  growth at 1 µM: 91%
[37]
  growth at 1 µM: 93%

## COc1cccc(NC(=O)c2sc3nc4c(cc3c2N)CN(Cc2ccccc2)CC4)c1
[1]
  GI50: 3.82 µM
  TGI: 24.4 µM
  CC50: > 100 µM
[2]
  growth at 1 µM: 78%
[3]
  growth at 0.01 µM: 104%
[4]
  growth at 0.01 µM: 100%
[5]
  growth at 0.01 µM: 99%
[6]
  growth at 0.1 µM: 99%
[7]
  growth at 0.01 µM: 87%
[8]
  growth at 1 µM: 86%
[9]
  growth at 0.1 µM: 87%
[10]
  growth at 1 µM: 88%
[11]
  growth at 0.1 µM: 89%
[12]
  growth at 100 µM: -49%
[13]
  growth at 0.01 µM: 100%
[14]
  growth at 0.01 µM: 95%
[15]
  growth at 100 µM: -66%
[16]
  growth at 1 µM: 77%
[17]
  GI50: 7.18 µM
  LC50 (50% lethal concentration): > 100 µM
  TGI: 49.2 µM
[18]
  GI50: 0.296 µM
  TGI: 11 µM
  CC50: 49 µM
[19]
  growth at 100 µM: -34%
[20]
  growth at 1 µM: 58%
[21]
  GI50: 11.7 µM
  TGI: > 100 µM
  CC50: > 100 µM
[22]
  GI50: 2.83 µM
  TGI: 26.2 µM
  CC50: > 100 µM
[23]
  growth at 0.01 µM: 87%
[24]
  growth at 0.1 µM: 90%
[25]
  GI50: 3.61 µM
  TGI: 20.8 µM
  CC50: > 100 µM
[26]
  growth at 0.01 µM: 90%
[27]
  growth at 1 µM: 58%
[28]
  growth at 0.1 µM: 101%
[29]
  growth at 1 µM: 79%
[30]
  growth at 1 µM: 4%
[31]
  growth at 0.01 µM: 97%
[32]
  growth at 100 µM: -9%
[33]
  growth at 0.1 µM: 92%
[34]
  growth at 0.01 µM: 106%
[35]
  growth at 100 µM: 9%
[36]
  growth at 1 µM: 92%
[37]
  growth at 1 µM: 92%

— ChEMBL document CHEMBL4715736, “Identification of anticancer agents based on the thieno[2,3-b]pyridine and 1H-pyrazole molecular scaffolds” (2016)
